Source: PubChem
This excerpt belongs to a sample that is enriched for hits.
Calb biofilm kill: mixture kills Candida albicans biofilm cells. C. albicans biofilm persisters + clotrimazole, fluorescence viability; primary screen in compound mixtures of four per well. inhibition, % at 7.6 µM. 0.02% of 120,000 active;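 active means inhibition above 30.3% in the primary screen of four-compound pools, then above 30% when the compound was retested; inconclusive means passed the primary limit but could not be retested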;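 further: compounds exposed to preformed 24 h biofilms for 48 h; 0% = untreated biofilm control and 100% = clotrimazole plus chlorhexidine kill blank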
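Test system: C. albicans CAF4-2 wild-type biofilms; buffer or medium: RPMI/MOPS medium, pH 7.0; schedule: 24 h biofilm formation, then 48 h compound exposure, 37 °C; detection: Alamar Blue fluorescence; measure: percent inhibition of biofilm viability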
ROMK primary: human ROMK K+ channel modulation, primary screen; 2% of 130,000 active; Tet-inducible ROMK, thallium flux fluorescence; actives lie on both sides; B-score at 10 µM; P48048; AID 1918;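 active means signal ratio slope over the read window, or its plate-corrected B-score, at least 3 SD from the plate mean, either direction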;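 further: B-score of the F/F0 ratio slope over 7 to 12 s after thallium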
Target sequence (P48048 whole entry, looked up): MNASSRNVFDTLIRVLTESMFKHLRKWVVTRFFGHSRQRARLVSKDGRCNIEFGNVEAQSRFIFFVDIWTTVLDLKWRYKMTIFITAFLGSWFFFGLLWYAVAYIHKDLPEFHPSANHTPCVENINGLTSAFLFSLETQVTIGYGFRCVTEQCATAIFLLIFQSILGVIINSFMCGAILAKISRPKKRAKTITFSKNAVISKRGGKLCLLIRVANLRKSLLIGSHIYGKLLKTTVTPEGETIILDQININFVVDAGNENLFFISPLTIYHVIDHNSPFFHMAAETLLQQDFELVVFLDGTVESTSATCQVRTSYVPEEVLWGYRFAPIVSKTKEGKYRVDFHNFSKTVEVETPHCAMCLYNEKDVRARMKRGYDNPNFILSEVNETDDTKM
ROMK retest: human ROMK channel modulation, retest confirmation; AID 1917; 54% of 3,000 active; ROMK thallium flux, fluorescence ratio; stronger effect = lower value; normalized thallium flux (F/F0 slope) at 10 µM; shares compounds with ROMK primary;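 active means Flux at 10 µM at least 3 SD below or above vehicle control mean in one or both replicates; inconclusive means no clear call, values can overlap the other calls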
The depositor's hits bear a star; ? = inconclusive; . = not tested or not shown.

SMILES	Calb biofilm kill	ROMK primary	ROMK retest
COC(=O)c1ccc2c(c1)C(C)(C)C(/C=C/c1ccc(OC)c(OC)c1OC)=[N+]2C	.	.	0.0584*
Cc1nnc2sc(-c3cccc4ccccc34)nn12	.	-5.2*	0.0538*
Cc1ccc(C)c(S(=O)(=O)N2CCCOC2CNC(=O)C(=O)NCc2cccnc2)c1 (stereo unspecified)	6.8	0.64	.
Cc1oc(-c2cc3c(cc2Cl)OCO3)nc1CN1CCCC1c1ccc(F)cc1 (stereo unspecified)	0.8	0.161	.
Cc1ccc(CN=Cc2[nH]c3ccc(Br)c(Cl)c3c2O)cc1	.	-3.21*	0.0454*
CCOc1ccc(-c2cc(C(=O)NN=C3CCN(C)CC3)[nH]n2)cc1	16.0	-0.0173	.
O=C(Nc1cccnc1)c1cc(-c2ccccc2)on1	12.9	3.5*	.
Cc1cccn2c(=O)c3cc(C(=O)NCc4cccnc4)c(=N)n(C)c3nc12	.	0.369	.
Cc1sc2nc(CN3CCOCC3)[nH]c(=S)c2c1C	-4.9	8.62*	.
COc1ccc(/C=N/OCC(=O)NC(c2ccccc2)c2ccccc2)c(OC)c1	15.8	1.34	.
CSc1cccc(NC(=S)N(CCC(C)C)C2CCN(C(C)C)CC2)c1	7.2	0.304	.
CCCC(Oc1ccc(Br)cc1)c1nc2c3cc(OC)c(OC)cc3nc(=S)n2[nH]1 (stereo unspecified)	10.6	-0.0217	.
COc1ccc(-c2cc(C(F)(F)F)nc(N)n2)cc1	7.2	.	.
CN(C)c1ccc(/C=N/NC(=O)c2ccccc2Cl)cc1	20.3	1.94	0.0876
CCSc1nnc(N(CCC#N)CCC#N)s1	.	-4.97*	.
S=C(NCCc1ccccc1)N1CCN(C23CC4CC(CC(C4)C2)C3)CC1	9.8	-7.94*	?
COc1cccc2c(=O)ccoc12	.	0.0624	.
O=C(NCc1ccccc1)N1CCC(n2cnc3cc(F)ccc32)CC1	.	.	0.0686*
Cc1cccc(C)c1OCC(O)CN1CCN(c2ccccc2)CC1 (stereo unspecified)	9.0	-0.46	.
COc1cc(CNc2ncnc3c2[nH]c2ccc(C)cc23)cc(OC)c1	4.5	0.0351	.
CCOc1ccc2nnnn2n1	.	0.577	.
COc1ccc(CN=Cc2c(O)[nH]c3ccccc23)cc1	19.0	-0.301	.
Cc1cc(C)cc(C(=O)N(c2ccccn2)C(C)c2ccco2)c1 (stereo unspecified)	.	-0.0109	.
Cn1c(=S)[nH]c2c(c1=O)C(C)(C)Cc1ccccc1-2	10.8	1.88	.
O=C(Cc1cccs1)N(Cc1cccs1)C1(C(=O)NC2CCCC2)CCCCC1	.	-1.52	.
SMILES	Calb biofilm kill	ROMK primary	ROMK retest
O=C(Nc1cccc2c1CCCC2)c1cc([N+](=O)[O-])cc([N+](=O)[O-])c1	6.8	-0.0185	.
Cc1ccccc1NC(=O)c1ccc(S(=O)(=O)C(F)F)cc1	16.9	0.306	.
Cc1ccc(C(=O)OCC(=O)Nc2cccc(Cl)c2C)c(O)c1	21.2	.	.
CCOc1ccccc1/C=N/NC(=O)c1ccc(Cn2cc([N+](=O)[O-])cn2)o1	.	-1.42	.
O=C1CC(/C=C/c2ccccc2)=Nc2ccccc2N1	-9.8	-0.578	.
COc1ccc(CN2C(=O)NC3(CCCc4ccccc43)C2=O)cc1F (stereo unspecified)	12.7	-0.277	.
Cc1nnc(SCC(=O)NNC(=O)c2ccccc2)n1-c1ccccc1	8.8	0.93	.
COc1ccc(C(=O)OCCNC(=O)c2ccncc2)cc1OC	4.6	.	.
CCn1c(=N)n(CC(O)c2ccccc2)c2ccccc21 (stereo unspecified)	.	-1.35	.
N#C/C(=N\Nc1cccc2ccccc12)c1nnc2n1CCCCC2	24.0	.	0.0587*
CCOC(=O)C1(Cc2cccc(OC)c2)CCN(Cc2cccc3cnccc23)CC1	-0.9	0.0873	.
CC1(C(=O)OCC(=O)Nc2ccccc2Cl)CC1(Cl)Cl (stereo unspecified)	6.5	0.0422	.
O=S(=O)(c1ccccc1)c1nc(-c2ccccc2)oc1N1CCOCC1	14.4	.	.
Cc1cc(C2=NNC(=NC3CC3)SC2)c(C)n1Cc1ccco1	11.1	.	.
CN1CCN(c2nc(-c3cccnc3)nc3ccccc23)CC1	.	-0.757	.
CCOC(=O)c1ccoc1CSCc1ccc(C(=O)OC)o1	.	0.201	.
CCC(=O)N1c2ccc(S(=O)(=O)CCC(=O)Nc3nccs3)cc2CC1C (stereo unspecified)	.	5.65*	.
CCCCOc1ccccc1Cn1c(=O)oc2ccccc21	.	0.587	.
N#C/C(=C\c1ccccc1[N+](=O)[O-])C(=O)NCc1ccccc1	10.6	.	.
CCCC(=O)NNc1cc(=O)c2c(=O)n(C)c(=O)n(C)c2[nH]1	.	-0.255	.
CC(=O)N1CC=C2C(C#N)=C(N)C(C#N)(C#N)[C@H](c3ccoc3)[C@H]2C1	.	-0.745	.
COc1cc(S(=O)(=O)N2CCCCCC2)ccc1-n1cnnn1	.	0.2	.
COC(=O)c1ccccc1NC(=O)c1ccc(NS(C)(=O)=O)cc1	.	-0.978	.
Cc1cccc(Cc2c(C)nc3c(C(=O)N4CCN(Cc5ccc6c(c5)OCO6)CC4)cnn3c2C)c1	.	.	0.0461*
O=C(CN1CCN(c2ccc([N+](=O)[O-])cc2)CC1)Nc1nccs1	20.6	-1.08	.
SMILES	Calb biofilm kill	ROMK primary	ROMK retest
COc1ccccc1C1C([N+](=O)[O-])=CC([N+](=O)[O-])=CN1C (stereo unspecified)	1.1	-4.95*	0.0546*
CCn1cc([N+](=O)[O-])c(C(=O)N2CCCC2)n1	.	0.952	.
COCCN1CCn2c(nc3cc([N+](=O)[O-])ccc32)C1	17.6	.	.
N#CC(c1ccccc1)c1ccc(C(=O)c2ccc(F)cc2)cc1 (stereo unspecified)	.	-0.0397	.
Cc1c(N=C2SCC(=O)N2c2c(C)n(C)n(-c3ccccc3)c2=O)c(=O)n(-c2ccccc2)n1C	.	0.765	.
OCCC1CN(Cc2nc(-c3ccccc3)cs2)CCN1CCc1ccccc1 (stereo unspecified)	13.9	-3.18	.
N#Cc1sc2nc3c(cc2c1N)CCCC3	5.6	2.75	0.105*
COc1cccc(C2CC3(CC(C)(C)NC(=S)N3)Oc3cc(O)ccc32)c1 (stereo unspecified)	19.8	.	.
CN(C)C(=O)CSc1nnc(Cc2ccccc2)n1Cc1ccco1	13.7	.	.
CCOC(=O)C1=NN(C(=O)Cc2ccccc2)C(O)(C(C)(C)C)C1 (stereo unspecified)	25.3	-13.4*	0.0766
c1ccc(Nc2nc(CSc3ncn[nH]3)cs2)cc1	1.4	-2.02*	0.0789
O=C(COc1ccccc1CNCc1ccccc1)Nc1ccccc1	.	-2.37*	0.0563*
COCCNC(=O)/C(C#N)=C/c1cccc(NC(=O)c2ccccc2Cl)c1	15.2	.	0.0469*
COCCCN=C1NN=C(c2cc(C)n(Cc3ccco3)c2C)CS1	8.4	1.31*	0.0741
COc1cc2oc3ccccc3c2cc1N(CC(=O)N(C)C)S(=O)(=O)c1ccccc1	.	-0.37	.
OCCC1CN(Cc2nc(-c3ccc(F)cc3)cs2)CCN1CCc1ccccc1 (stereo unspecified)	15.2	-3.89*	0.0542*
CCCC(=O)N1CCN(Cc2ccc3c(c2)OCO3)CC1	17.0	0.446	.
COc1ccc(C(=O)/C=C/Nc2c(C)n(C)n(-c3ccccc3)c2=O)cc1OC	.	0.823	.
C/C(=C1\SC(N2CCOCC2)=NC1=O)c1ccc(C)cc1	.	-0.62	.
O=C(CSc1nnc(-c2c[nH]c3ccccc23)n1CC1CCCO1)Nc1ccc2c(c1)OCCO2 (stereo unspecified)	.	-0.497	.
Cc1ccc(S(=O)(=O)N2CCCCC2)cc1NC(=O)COC(=O)Cc1cccc2ccccc12	11.5	.	.
CCOc1cc(C)c(Cl)cc1S(=O)(=O)NCCOC	-1.2	1.38	.
